What was measured:
[1] = cited from earlier work; for renal excretion (share of dose): 100 mg dose, as OSTC or as unchanged drug
[2] = assay type: in vivo; settings: human, plasma, po, 75 mg, 75 mg oral, fed, healthy Indian subjects, mean ±SD; for AUC(0-t): AUC 0–48, reference formulation (TAMIFLU); for AUC(0-inf): reference formulation (TAMIFLU); for half-life: t1/2, reference formulation (TAMIFLU)
In short: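 Healthy Indian volunteers (n=42), fed, single oral 75 mg capsule of test compound, test and reference formulations over two periods. Blood taken 0–48 h into K3EDTA tubes on ice (<10 °C). Plasma mixed 95:5 v/v with dichlorvos stock (4 mg/mL) and stored at −20 °C, then below −70 °C. Parent and carboxylate metabolite measured by validated LC–MS/MS. Calibration ranges were 0.5–200 and 2.0–800 ng/mL.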

[3] = cited from earlier work
[4] = Stability of analytes in spiked human plasma and wet extract; assay type: physicochemical; settings: for Mean stability sample ±SD: n=6
In short: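 Human blank plasma spiked at LQC (OST/OSTC 1.5/6.0 ng/mL) and HQC (160/640 ng/mL), with dichlorvos as esterase inhibitor. Bench top (room temperature), autosampler (wet extract), freeze-thaw and long term (−20 °C, −70 °C) stability were tested, six replicates per level. Samples were thawed in an ice bath below 10 °C and extracted. Stability was read as analyte/IS area ratio by LC–MS/MS against freshly prepared comparison standards.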

[5] = hydrolysis controlled; cited from earlier work
[6] = following oral administration of OST in healthy volunteers
[7] = Bench top stability (ambient temperature), 12 h, HQC (160/640 ng/mL OST/OSTC)
[8] = Bench top stability (ambient temperature), 12 h, HQC, vs comparison samples
[9] = Bench top stability (ambient temperature), 12 h, LQC (1.5/6.0 ng/mL OST/OSTC)
[10] = Bench top stability (ambient temperature), 12 h, LQC, vs comparison samples
[11] = Freeze & thaw stability in plasma, 5 cycles, −20 °C, HQC
[12] = Freeze & thaw stability in plasma, 5 cycles, −20 °C, LQC
[13] = Freeze & thaw stability in plasma, 5 cycles, −70 °C, HQC
[14] = Freeze & thaw stability in plasma, 5 cycles, −70 °C, LQC
[15] = Long term stability in plasma: 61 days, −20 °C, HQC
[16] = Long term stability in plasma: 61 days, −20 °C, LQC
[17] = Long term stability in plasma: 61 days, −70 °C, HQC
[18] = Long term stability in plasma: 61 days, −70 °C, LQC
[19] = Wet extract stability (5 °C), 25 h, HQC
[20] = Wet extract stability (5 °C), 25 h, LQC
[21] = Wet extract stability (25 °C), 10 h, HQC
[22] = Wet extract stability (25 °C), 10 h, LQC

SMILES	renal excretion (share of dose) [1]	AUC(0-t) [2]	AUC(0-inf) [2]	half-life [2]	Mean stability sample ±SD [4, 7]	Change (%) [4, 8]	Mean stability sample ±SD [4, 9]	Change (%) [4, 10]	Change (%) [4, 11]	Mean stability sample ±SD [4, 11]	Change (%) [4, 12]	Mean stability sample ±SD [4, 12]	Change (%) [4, 13]	Mean stability sample ±SD [4, 13]	Change (%) [4, 14]	Mean stability sample ±SD [4, 14]	Change (%) [4, 15]	Mean stability sample ±SD [4, 15]	Change (%) [4, 16]	Mean stability sample ±SD [4, 16]	other results
CCC(CC)O[C@@H]1C=C(C(=O)O)C[C@H](N)[C@H]1NC(C)=O [Oseltamivir carboxylate, oseltamivir carboxylate]	63%	3900 ± 721 ng·h/mL	3990 ± 729 ng·h/mL	7.5 ± 0.96 h	653.1 ± 23.7 ng/mL	1.40%	5.841 ± 0.495 ng/mL	1.40%	−1.57%	626.2 ± 22.7 ng/mL	−2.79%	5.583 ± 0.553 ng/mL	−1.57%	626.0 ± 25.6 ng/mL	0.35%	5.762 ± 0.394 ng/mL	−0.85%	698.4 ± 16.6 ng/mL	2.72%	6.791 ± 0.273 ng/mL	time to maximum plasma levels (Cmax) [1, 6]: ≤ 5 h; time until detectable in plasma [1, 6]: about 30 min; protein bound [3]: about 43%; Change (%) [4, 17]: 0.43%; Mean stability sample ±SD [4, 17]: 707.4 ± 19.0 ng/mL; Change (%) [4, 18]: −1.82%; Mean stability sample ±SD [4, 18]: 6.492 ± 0.328 ng/mL; Change (%) [4, 19]: 0.47%; Mean stability sample ±SD [4, 19]: 647.2 ± 18.2 ng/mL; Change (%) [4, 20]: 4.55%; Mean stability sample ±SD [4, 20]: 5.983 ± 0.556 ng/mL; Change (%) [4, 21]: −0.31%; Mean stability sample ±SD [4, 21]: 642.4 ± 13.4 ng/mL; Change (%) [4, 22]: 5.77%; Mean stability sample ±SD [4, 22]: 6.050 ± 0.393 ng/mL
CCOC(=O)C1=C[C@@H](OC(CC)CC)[C@H](NC(C)=O)[C@@H](N)C1 [Oseltamivir, oseltamivir]	3%	153 ± 35 ng·h/mL	163 ± 37 ng·h/mL	4.97 ± 3.27 h	167.0 ± 9.5 ng/mL	0.60%	1.430 ± 0.043 ng/mL	2.14%	−3.05%	159.3 ± 9.1 ng/mL	−4.23%	1.364 ± 0.075 ng/mL	−2.44%	160.2 ± 5.4 ng/mL	1.41%	1.442 ± 0.070 ng/mL	1.18%	172.3 ± 3.9 ng/mL	−3.61%	1.635 ± 0.096 ng/mL	stability of OST concentration in samples kept on ice [5]: up to 1 h; Change (%) [4, 17]: 0.59%; Mean stability sample ±SD [4, 17]: 171.1 ± 3.7 ng/mL; Change (%) [4, 18]: −1.81%; Mean stability sample ±SD [4, 18]: 1.632 ± 0.035 ng/mL; Change (%) [4, 19]: 1.81%; Mean stability sample ±SD [4, 19]: 169.2 ± 7.4 ng/mL; Change (%) [4, 20]: 5.71%; Mean stability sample ±SD [4, 20]: 1.481 ± 0.086 ng/mL; Change (%) [4, 21]: 3.61%; Mean stability sample ±SD [4, 21]: 172.1 ± 10.4 ng/mL; Change (%) [4, 22]: 4.29%; Mean stability sample ±SD [4, 22]: 1.460 ± 0.077 ng/mL

Reference: paper PMC5760963 (Journal of Pharmaceutical Analysis, 2012)
